What was measured:
HCT-15 = assay: Concentration required for 50% growth inhibition of human HCT-15 cancer cell lines after 3 days of culture; assay type: functional, cell-based; details: HCT-15, 72 h
How it was run: (§1)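 MTT overall-growth assay on the five lines. Cells were plated for 24 h at 10 000–40 000 cells/mL, depending on cell type. Nine concentrations from 10^-9 to 10^-5 M in semilog steps were applied for 72 h. Formazan was read at 570 nm against a 630 nm reference, in sextuplicate. IC50 = concentration reducing overall growth by 50% versus untreated control.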

LoVo = assay: Concentration required for 50% growth inhibition of human LoVo cancer cell lines after 3 days of culture; assay type: functional, cell-based; details: 72 h; how it was run: as §1
A549 = assay: Concentration required for 50% growth inhibition of human A549 cancer cell lines after 3 days of culture; assay type: functional, cell-based; details: A549, 72 h; how it was run: as §1
[1] = Concentration required for 50% growth inhibition of human Hs 683 cancer cell lines after 3 days of culture; assay type: functional, cell-based; details: 72 h; how it was run: as §1
U373 MG = assay: Concentration required for 50% growth inhibition of human U373 cancer cell lines after 3 days of culture; assay type: functional, cell-based, U-373MG ATCC; details: 72 h; how it was run: as §1
[2] = target: Sodium/potassium-transporting ATPase subunit alpha-1 (Sus scrofa, UniProt P05024); assay: In vitro inhibitory activity against porcine Na+/K+-ATPase
How it was run: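 Porcine cerebral cortex Na+/K+-ATPase (3 × 10-3 units), preincubated 30 min at 37 °C in 30 mM Tris-HCl pH 7.4, 5 mM MgCl2 with inhibitor (1 to 50 000 nM). ADP formation coupled via pyruvate kinase/lactate dehydrogenase, excess phosphoenolpyruvate, to NADH oxidation.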

Mus musculus [3] = assay: Maximum tolerated dose after intraperitoneal administration in mouse (period of 28 days); assay type: functional
How it was run: (§2)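 Healthy, non-tumour-bearing B6D2F1 mice given one acute intraperitoneal dose, three mice per dose group, doses 5, 10, 20, 40, 80, 120 and 160 mg/kg. Survival and body weight followed for 28 days after injection. MTD is the highest single dose causing no deaths over the period.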

Mus musculus [4] = assay: Maximum tolerated dose after intraperitoneal administration in mouse (period of 28 days); not determined; assay type: functional; how it was run: as §2

SMILES	IC50 (HCT-15) [µM]	IC50 (LoVo) [µM]	IC50 (A549) [µM]	IC50 [1] [µM]	IC50 (U373 MG) [µM]	IC50 [2] [µM]	MTD (Mus musculus [3]) [mg/kg]	MTD (Mus musculus [4]) [mg/kg]
C[C@@H]1C[C@@]2(N=C(N)CS2)C2(O[Si](C)(C)C)O[C@@H]3C[C@@]4(C=O)[C@@H](CC[C@@H]5[C@@H]4CC[C@]4(C)[C@@H](C6=CC(=O)OC6)CC[C@]54CO[Si](C)(C)C)C[C@H]3O[C@@H]2O1 (some centres not stated)	> 10	> 10	7.54	8.6	> 10	50	>160	–
C[C@@H]1C[C@@]2(N=C(N)CS2)C2(O[Si](C)(C)C)O[C@@H]3C[C@@]4(CO)[C@@H](CC[C@@H]5[C@@H]4CC[C@]4(C)[C@@H](C6=CC(=O)OC6)CC[C@]54CO[Si](C)(C)C)C[C@H]3O[C@@H]2O1 (some centres not stated)	0.454	0.34	0.126	0.346	0.925	1.89	>160	–
C[C@@H]1C[C@@]2(N=C(N)CS2)C2(O[Si](C)(C)C)O[C@@H]3C[C@@]4(CO[Si](C)(C)C)[C@@H](CC[C@@H]5[C@@H]4CC[C@]4(C)[C@@H](C6=CC(=O)OC6)CC[C@]54CO)C[C@H]3O[C@@H]2O1 (some centres not stated)	3.66	3.85	2.58	1.11	4.62	4.08	>160	–
CC(=O)CCC(=O)OC[C@]12C[C@H]3OC4(O)[C@@H](O[C@H](C)C[C@@]45NC(=O)CS5)O[C@@H]3C[C@@H]1CC[C@@H]1[C@@H]2CC[C@]2(C)[C@@H](C3=CC(=O)OC3)CC[C@]12CO (some centres not stated)	3.24	3	0.463	0.758	3.23	–	–	20
C[C@@H]1C[C@@]2(N=C(N)CS2)C2(O[Si](C)(C)C)O[C@@H]3C[C@@]4(CO[Si](C)(C)C)[C@@H](CC[C@@H]5[C@@H]4CC[C@]4(C)[C@@H](C6=CC(=O)OC6)CC[C@]54CO[Si](C)(C)C)C[C@H]3O[C@@H]2O1 (some centres not stated)	> 10	> 10	> 10	> 10	> 10	> 50	>160	–
CC(=O)OC[C@]12C[C@H]3OC4(O[Si](C)(C)C)[C@@H](O[C@H](C)C[C@@]45N=C(N)CS5)O[C@@H]3C[C@@H]1CC[C@@H]1[C@@H]2CC[C@]2(C)[C@@H](C3=CC(=O)OC3)CC[C@]12CO[Si](C)(C)C (some centres not stated)	> 10	9.57	> 10	7.92	> 10	> 50	>160	–
CC(=O)OC[C@]12C[C@H]3OC4(O)[C@@H](O[C@H](C)C[C@@]45N=C(N)CS5)O[C@@H]3C[C@@H]1CC[C@@H]1[C@@H]2CC[C@]2(C)[C@@H](C3=CC(=O)OC3)CC[C@]12CO (some centres not stated)	4.13	3.54	3.71	> 1.28	> 4.15	12.1	>40	–
C[C@@H]1C[C@@]2(N=C(N)CS2)[C@]2(O)O[C@@H]3C[C@@]4(C=O)[C@@H](CC[C@@H]5[C@@H]4CC[C@]4(C)[C@@H](C6=CC(=O)OC6)CC[C@]54O)C[C@H]3O[C@@H]2O1	0.028	0.01	0.025	0.004	0.04	0.068	5	–
C[C@@H]1C[C@@]2(N=C(N)CS2)C2(O)O[C@@H]3C[C@@]4(COC(=O)c5ccccc5)[C@@H](CC[C@@H]5[C@@H]4CC[C@]4(C)[C@@H](C6=CC(=O)OC6)CC[C@]54CO)C[C@H]3O[C@@H]2O1 (some centres not stated)	> 10	> 10	> 10	> 10	> 10	> 50	>40	–

— ChEMBL document CHEMBL1144441, “Identification of a novel cardenolide (2''-oxovoruscharin) from Calotropis procera and the hemisynthesis of novel derivatives displaying potent in vitro antitumor activities and high in vivo tolerance: structure-activity relationship analyses” (J Med Chem, 2005)
